For assay [1], the system named is A549. As to the kind of experiment: Growth inhibition of p53+, pRb+ human A549 cells after 48 hrs by MTT assay. As to conditions: A549, 48 h. It counts as functional, cell-based. The method in brief: (§1)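 MTT cell proliferation assay. IC50 (µM) was defined as the concentration giving 50% inhibition of cell growth.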
On the technique in general: Formazan colour is commonly taken as a measure of viable cells.

Assay [2] deals with CDK9/cyclin T1 (Homo sapiens, UniProt P50750). As to the kind of experiment: Binding affinity to human CDK9/cyclinT1. The format is protein-complex assay.
CDK9/cyclin T1, sequence (O60563 whole entry): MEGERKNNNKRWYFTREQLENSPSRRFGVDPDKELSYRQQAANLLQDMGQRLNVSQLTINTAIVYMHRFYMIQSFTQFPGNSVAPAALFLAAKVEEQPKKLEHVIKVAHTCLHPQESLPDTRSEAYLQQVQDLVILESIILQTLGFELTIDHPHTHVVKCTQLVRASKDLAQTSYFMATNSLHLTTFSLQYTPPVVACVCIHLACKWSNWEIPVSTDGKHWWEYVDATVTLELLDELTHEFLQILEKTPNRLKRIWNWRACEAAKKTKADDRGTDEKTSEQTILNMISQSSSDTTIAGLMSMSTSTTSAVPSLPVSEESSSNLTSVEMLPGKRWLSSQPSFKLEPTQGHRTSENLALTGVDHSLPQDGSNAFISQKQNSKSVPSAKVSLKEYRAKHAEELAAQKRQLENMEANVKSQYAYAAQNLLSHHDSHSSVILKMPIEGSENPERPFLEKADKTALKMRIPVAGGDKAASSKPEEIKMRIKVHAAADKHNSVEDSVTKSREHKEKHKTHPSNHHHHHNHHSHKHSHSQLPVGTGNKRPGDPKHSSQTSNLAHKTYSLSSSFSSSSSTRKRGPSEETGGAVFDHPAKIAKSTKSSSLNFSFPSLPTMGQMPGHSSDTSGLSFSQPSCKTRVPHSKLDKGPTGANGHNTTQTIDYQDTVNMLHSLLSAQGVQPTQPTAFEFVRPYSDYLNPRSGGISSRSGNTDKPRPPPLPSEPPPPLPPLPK
CDK9/cyclin T1, sequence (P50750 whole entry): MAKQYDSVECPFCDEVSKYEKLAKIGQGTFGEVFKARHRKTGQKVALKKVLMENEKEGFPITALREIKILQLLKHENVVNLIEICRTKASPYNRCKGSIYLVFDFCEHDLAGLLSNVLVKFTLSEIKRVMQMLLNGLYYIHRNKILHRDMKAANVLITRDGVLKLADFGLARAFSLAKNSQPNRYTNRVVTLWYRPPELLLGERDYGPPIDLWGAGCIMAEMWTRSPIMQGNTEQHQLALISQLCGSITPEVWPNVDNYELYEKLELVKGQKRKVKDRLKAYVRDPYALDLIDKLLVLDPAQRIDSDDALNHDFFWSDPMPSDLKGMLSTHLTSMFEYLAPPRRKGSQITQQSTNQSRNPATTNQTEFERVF
The target of assay [3] is Cyclin-dependent kinase 1/cyclin B1 (Homo sapiens, UniProt P06493). As to the kind of experiment: Binding affinity to human CDK1/cyclinB1. It counts as protein-complex assay.
Cyclin-dependent kinase 1/cyclin B1, sequence (P06493 whole entry): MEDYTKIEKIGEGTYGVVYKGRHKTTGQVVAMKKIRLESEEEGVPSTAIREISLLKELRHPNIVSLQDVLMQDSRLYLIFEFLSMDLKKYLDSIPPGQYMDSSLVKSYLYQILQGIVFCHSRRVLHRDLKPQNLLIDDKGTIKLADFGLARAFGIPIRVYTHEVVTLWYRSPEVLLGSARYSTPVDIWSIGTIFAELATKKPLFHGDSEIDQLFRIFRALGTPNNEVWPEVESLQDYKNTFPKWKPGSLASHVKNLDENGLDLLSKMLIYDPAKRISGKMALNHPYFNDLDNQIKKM
Cyclin-dependent kinase 1/cyclin B1, sequence (P14635 whole entry, further chain): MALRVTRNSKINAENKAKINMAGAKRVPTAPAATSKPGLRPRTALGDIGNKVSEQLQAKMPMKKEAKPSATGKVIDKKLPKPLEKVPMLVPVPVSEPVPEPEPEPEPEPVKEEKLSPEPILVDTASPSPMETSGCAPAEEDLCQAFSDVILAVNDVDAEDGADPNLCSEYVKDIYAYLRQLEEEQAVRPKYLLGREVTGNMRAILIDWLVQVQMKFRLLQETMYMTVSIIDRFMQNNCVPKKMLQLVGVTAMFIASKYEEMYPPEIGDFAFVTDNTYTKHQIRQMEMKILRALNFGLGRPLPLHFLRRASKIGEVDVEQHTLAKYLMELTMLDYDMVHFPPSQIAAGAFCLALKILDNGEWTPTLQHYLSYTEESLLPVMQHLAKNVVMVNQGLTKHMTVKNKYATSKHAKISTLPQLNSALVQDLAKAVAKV
The target in assay [4] is Cyclin-dependent kinase 2/cyclin E1 (Homo sapiens, UniProt P24941). As to the kind of experiment: Binding affinity to human CDK2/cyclinE. It counts as protein-complex assay.
Assay [5] can be described thus: Growth inhibition of p53 null,pRb+ human PC3 cells after 48 hrs by MTT assay. It counts as functional, cell-based. The note with it: PC-3, 48 h. The method in brief:
as §1

Assay [6] concerns the target CDK2/Cyclin A2 (Homo sapiens, UniProt P24941). As to the kind of experiment: Binding affinity to human CDK2/cyclinA using GST-pRB152 as substrate by chemiluminescence assay. The format is protein-complex assay.
Assay [7] deals with Cyclin-dependent kinase 4/cyclin D1 (Homo sapiens, UniProt P11802). As to the kind of experiment: Binding affinity to human CDK4/cyclinD1 using GST-pRB152 as substrate by chemiluminescence assay. The format is protein-complex assay.
Cyclin-dependent kinase 4/cyclin D1, sequence (P11802 whole entry): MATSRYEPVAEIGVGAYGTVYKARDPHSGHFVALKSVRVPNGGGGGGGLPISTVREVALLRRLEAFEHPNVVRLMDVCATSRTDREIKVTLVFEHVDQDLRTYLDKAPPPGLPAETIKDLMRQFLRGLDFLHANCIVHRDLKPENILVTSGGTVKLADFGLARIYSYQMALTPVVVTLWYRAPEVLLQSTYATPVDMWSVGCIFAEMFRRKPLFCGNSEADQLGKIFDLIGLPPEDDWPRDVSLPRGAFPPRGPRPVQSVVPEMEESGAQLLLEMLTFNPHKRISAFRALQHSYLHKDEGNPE
Cyclin-dependent kinase 4/cyclin D1, sequence (P24385 whole entry, further chain): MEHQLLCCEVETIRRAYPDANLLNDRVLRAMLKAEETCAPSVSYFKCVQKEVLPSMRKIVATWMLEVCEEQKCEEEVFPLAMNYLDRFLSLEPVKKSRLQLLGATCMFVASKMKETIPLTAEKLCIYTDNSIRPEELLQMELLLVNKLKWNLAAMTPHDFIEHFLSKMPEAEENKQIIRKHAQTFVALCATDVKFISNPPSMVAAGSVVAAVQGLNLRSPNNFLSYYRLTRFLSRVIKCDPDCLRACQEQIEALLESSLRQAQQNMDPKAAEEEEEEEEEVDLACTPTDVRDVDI
Assay [8] is described as follows: Growth inhibition of p53+, pRb+ human LS 174T cells after 48 hrs by MTT assay. It counts as functional, cell-based. The note with it: LS174T. The method, boiled down:
as §1

Assay [9] is described as follows: Displacement of ethidium bromide from closed circular plasmid DNA (unknown origin) by fluorescence quenching assay.
Assay [10] is described as follows: Growth inhibition of p53 null, pRb+ human Calu1 cells after 48 hrs by MTT assay. It counts as functional, cell-based. As to conditions: Calu-1, 48 h. The method in brief:
as §1

Assay [11] has as its system NCI-H358. As to the kind of experiment: Growth inhibition of p53 null, pRb null human NCI-H358 cells after 48 hrs by MTT assay. It counts as functional, cell-based. The note with it: NCI-H358, 48 h. The method, boiled down: as §1
Assay [12] is described as follows: Growth inhibition of p53His273 mut, pRb+ human MiaPaCa cells after 48 hrs by MTT assay. As to conditions: MIA PaCa-2, 48 h. The format is functional. The method in brief: as §1
Assay [13] in a line: Growth inhibition of p53+, pRb+ human NCI-H460 cells after 48 hrs by MTT assay. It counts as functional, cell-based. The note with it: NCI-H460, 48 h. The method in brief: as §1
Assay [14] can be described thus: Growth inhibition of mouse BNL-CL2 cells after 48 hrs by MTT assay. The format is functional, cell-based. As to conditions: BNL CL.2, 48 h. The method in brief:
as §1

The nature of assay [15]: Growth inhibition of mouse BNL-SVA.8 cells after 48 hrs by MTT assay. The format is functional. The method, boiled down: as §1
In assay [16] the test system is NCI-H1299. As to the kind of experiment: Growth inhibition of p53 null, pRb+ human NCI-H1299 cells after 48 hrs by MTT assay. It counts as functional, cell-based. As to conditions: NCI-H1299, 48 h. The method in brief: as §1

pIC50: −log10 of the molar value. Active and inactive are the calls of the source.

For `O=C1c2ccccc2-[n+]2ccc3c([nH]c4ccccc43)c21` [FASCAPLYSIN CHLORIDE], the negative-log IC50 (pIC50) in assay [1] was 6.16; in assay [2] it was less than 3.60; in assay [3], less than 3.60; in [4], less than 3.60; in [5], 6.04; in assay [6] it was less than 3.60. In addition, the pIC50 in assay [7] was 6.39; in assay [8], 6.06; in [9] it was 5.30; in [10], 5.89.
On to `CN(CCc1c[nH]c2ccccc12)C(=O)c1ccc(C(C)(C)C)cc1`, for which the pIC50 in assay [11] is 4.85; in [2] it was less than 3.00; in [3] it was less than 3.30; in [12], 4.99; in [13] it was 5.01; in [14], 4.74. In addition, the results for the pIC50 in [15] and in [16] were 4.66 and 4.94, respectively. Moreover, the inhibition result in assay [9] is “inactive”.
Consider `CN(CCc1c[nH]c2ccccc12)C(=O)c1ccc(Cl)cc1`, for which the pIC50 in assay [11] is 4.59; in assay [2] it was less than 3.00; in [3], less than 3.30; in assay [12], 4.51; in assay [13] it was 4.62; in assay [14] it was 4.54. The pIC50 in assay [15] is 4.49; in assay [16], 4.68. Also, the inhibition result in [9] was “inactive”.

By pIC50 is commonly meant the negative decadic logarithm of the IC50, by convention in mol/L.

The values are drawn from ChEMBL document CHEMBL3351368, “Biphenyl-4-carboxylic acid [2-(1H-indol-3-yl)-ethyl]-methylamide (CA224), a nonplanar analogue of fascaplysin, inhibits Cdk4 and tubulin polymerization: evaluation of in vitro and in vivo anticancer activity” (J Med Chem, 2014).
